HSF1 inhib = HSF1 inhibition | AID 2098 | activity change, negative = inhibition, % at 7.5 µM (by protocol) | NIH3T3-HGL HSE-luciferase, MG132-induced, luminescence 8 h; hits give low values | actives 0.77% (n = 300,000);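 active = more than half of replicate wells show activity change below -50%, luminescence cut by over half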;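 note: luciferase reports HSF-1 transcriptional activity via heat shock element; 0% = median of DMSO wells and -100% = zero luminescence signal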
CHT allo act = allosterically activates the human high affinity choline transporter | actives 0.49% (n = 310,000) | AID 488977 | CHT-expressing cells, membrane potential dye, choline EC20; hits give high values; LV-AA mutant CHT in HEK293 cells | B-score at 10 µM | Q9GZV3;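 active = initial fluorescence not abnormally high and integrated response B-score, plate-corrected, over 3 SD above library mean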
PHOSPHO1 block = PHOSPHO1 (human) inhibition; actives 1.1% (n = 290,000); recombinant PHOSPHO1, absorbance phosphatase assay; Q8TCT1; inhibition, % at 13.3 µM; AID 1565; in the data active = inhibition above about 60%
HSF1 activator = increases HSF-1 driven luciferase reporter signal. actives 1.7% (n = 300,000). AID 504408. activation, % at 9 µM. NIH3T3-HGL HSF-1 luciferase reporter, MG132, 8 h; 100% = twice DMSO control signal;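 active = mean replicate activation of at least 50% with a set share of replicates each reaching 50%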;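 note: 0% = median of the neutral control wells and 100% = twice that signal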
Lipid droplet = hepatic lipid droplet formation modulation | AML12 mouse hepatocytes, oleate lipid droplets, BODIPY imaging | inhibition, % at 6.5 µM | actives 0.4% (n = 240,000) | AID 1656;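 active = lipid droplet intensity inhibited by at least 50%, with more than 500 cells counted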
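Assay system: AML12 hepatocytes (mouse); Probe or stimulus: oleic acid at 100 µM to induce lipid droplet formation; Dosing: compound at 6.5 µM only; Schedule: compound with oleate, overnight; Detection: fluorescence imaging, 20x objective, two fields per well; Measure: % inhibition of lipid droplet signal.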
CHT block = inhibits the human high affinity choline transporter | Q9GZV3 | CHT-expressing cells, membrane potential dye, choline response; hits give low values | B-score at 10 µM | actives 0.86% (n = 310,000) | AID 488975;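 active = B-score over 3 SD under the library average, and starting fluorescence ratio not unusually high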;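 note: choline stimulus applied at its EC90 after an EC20 pre-addition; B-score computed on integrated fluorescence ratio after choline addition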
* hit, by the source's call. The list is not random: actives were taken first. Their share in the collection is about 4.9%.

What do the screens show for `CC1CC(C)CN(C(=O)c2ccc3c(=O)n(Cc4ccc5c(c4)OCO5)c(=S)[nH]c3c2)C1` (configuration not stated)?
HSF1 inhib: 23; CHT allo act: inactive; PHOSPHO1 block: 15; HSF1 activator: 65*; CHT block: inactive

What do the screens show for `CCOc1ccc2nc(SCc3ccc(OC)cc3)sc2c1`?
HSF1 inhib: 14; CHT allo act: inactive; PHOSPHO1 block: -33; HSF1 activator: 12; Lipid droplet: -31; CHT block: inactive

Results for O=c1nccc(N/N=C/c2ccccc2)[nH]1 ?
HSF1 inhib: 0; CHT allo act: inactive; PHOSPHO1 block: -3; HSF1 activator: -4; CHT block: inactive

How did CCOC(=O)CC(=O)CSc1ccc2nnc(-c3ccc(F)cc3)n2n1 do in these assays?
HSF1 inhib: 7; CHT allo act: inactive; PHOSPHO1 block: 81*; HSF1 activator: 37; CHT block: inactive

What do the screens show for `O=C(NC1CCN(CCc2c[nH]c3ccccc23)CC1)c1ccccc1`?
HSF1 inhib: -14; CHT allo act: inactive; PHOSPHO1 block: 6; HSF1 activator: -36; Lipid droplet: -2; CHT block: inactive

How did Cn1c(=O)c2cc(S(=O)(=O)N3CCC(c4ccccc4)CC3)ccc2n(C)c1=O do in these assays?
HSF1 inhib: -6; CHT allo act: inactive; PHOSPHO1 block: 5; HSF1 activator: 2; Lipid droplet: -12; CHT block: inactive

What do the screens show for `Cc1cc(C)c(-c2nc3ccccc3s2)[nH]1`?
HSF1 inhib: 21; CHT allo act: inactive; PHOSPHO1 block: -25; HSF1 activator: 49; Lipid droplet: 5; CHT block: inactive

Results for CC(CSc1nc2ccccc2s1)Cn1c(N2CCCC2)nc2c1c(=O)[nH]c(=O)n2C (configuration not stated) ?
HSF1 inhib: 22; CHT allo act: inactive; PHOSPHO1 block: 3; HSF1 activator: 56*; Lipid droplet: 0; CHT block: inactive

How did CC(CCc1ccccc1)NC(=O)/C=C/c1ccccc1 (configuration not stated) do in these assays?
HSF1 inhib: 9; CHT allo act: inactive; PHOSPHO1 block: 64*; HSF1 activator: -12; CHT block: inactive

How did Cc1ccc(NC(=O)Nc2ccc(Cl)c(Cl)c2)nc1 do in these assays?
HSF1 inhib: 28; CHT allo act: inactive; PHOSPHO1 block: 19; HSF1 activator: 53*; Lipid droplet: 2; CHT block: inactive

Results for C/C(=N\OC(=O)c1ccc(F)cc1)c1ccc(F)c(F)c1 ?
HSF1 inhib: 20; CHT allo act: inactive; PHOSPHO1 block: 41; HSF1 activator: 54*; Lipid droplet: 12; CHT block: inactive

What do the screens show for `CCc1ccc(Nc2nnc(SCC(=O)Nc3cccc(S(=O)(=O)NC4=NCCCCC4)c3)s2)cc1`?
HSF1 inhib: 26; CHT allo act: inactive; PHOSPHO1 block: -8; HSF1 activator: 55*; Lipid droplet: 1; CHT block: inactive

Results for O=C(O)CCSCC(=O)c1ccc2c(c1)OCCO2 ?
HSF1 inhib: -16; CHT allo act: inactive; PHOSPHO1 block: 78*; HSF1 activator: 2; CHT block: inactive

How did COC(=O)c1sccc1NC(=O)Nc1cccc(F)c1 do in these assays?
HSF1 inhib: 33; CHT allo act: inactive; PHOSPHO1 block: 23; HSF1 activator: 77*; Lipid droplet: 12; CHT block: inactive

How did COc1cccc(-n2nnc3c(=O)n(Cc4ccccc4Cl)cnc32)c1 do in these assays?
HSF1 inhib: -58*; CHT allo act: inactive; PHOSPHO1 block: 0; HSF1 activator: -62; Lipid droplet: -18; CHT block: inactive

What do the screens show for `O=C(Nc1ccc(Cl)cc1)/C(=C/c1cccc(O)c1)c1nc2ccccc2s1`?
HSF1 inhib: -76*; CHT allo act: inactive; PHOSPHO1 block: 2; HSF1 activator: -74; Lipid droplet: 40; CHT block: inactive

What do the screens show for `Cc1ccc2[nH]cc(CCNC(=O)c3ccco3)c2c1`?
HSF1 inhib: -68*; CHT allo act: inactive; PHOSPHO1 block: 14; HSF1 activator: -76; Lipid droplet: -8; CHT block: inactive

Results for CN(C)c1ccc(C(C[N+](=O)[O-])c2c(N)n(C)c(=O)n(C)c2=O)c(F)c1C#N (configuration not stated) ?
HSF1 inhib: 53; CHT allo act: inactive; PHOSPHO1 block: 35; HSF1 activator: 66*; Lipid droplet: -1; CHT block: inactive

What do the screens show for `Cc1[nH]c2ccccc2c1C(=O)COC(=O)Cn1cnc2ccccc21`?
HSF1 inhib: 0; CHT allo act: inactive; PHOSPHO1 block: 1; HSF1 activator: 10; Lipid droplet: 5; CHT block: inactive
